Measurements from different studies.
Compare with care: the assays were run in different laboratories.
PLA2G5: Phospholipase A2 group V (PLA2G5, Homo sapiens, UniProt P39877)
MDH2: Malate dehydrogenase, mitochondrial (MDH2, Sus scrofa, UniProt P00346)
CXCR4: C-X-C chemokine receptor type 4 (CXCR4, Homo sapiens, UniProt P61073)
CDK9 with cyclin T1: Cyclin-dependent kinase 9, with cyclin T1 (CDK9, Homo sapiens, UniProt P50750)
MERTK: Tyrosine-protein kinase Mer (MERTK, Homo sapiens, UniProt Q12866)
CYP2C9: Cytochrome P450 2C9 (CYP2C9, Homo sapiens, UniProt P11712)
AKT1: RAC-alpha serine/threonine-protein kinase (AKT1, Homo sapiens, UniProt P31749)
NTRK3: NT-3 growth factor receptor (NTRK3, Homo sapiens, UniProt Q16288)

CCN(CC)CCOc1ccc2c(c1)C(=O)c1cc(OCCN(CC)CC)ccc1-2 gave an IC50 of 0.0646 µM (Acetylcholinesterase (ACHE, Homo sapiens, UniProt P22303); enzyme activity, inhibitor).
For [Na+].[Na+].[Na+].[O]=[V]([O-])([O-])[O-], the IC50 was 4.4 µM (Tyrosine-protein phosphatase non-receptor type 6 (PTPN6, Homo sapiens, UniProt P29350); enzyme activity, inhibitor, absorbance).
COc1cc(/C=C/C(=O)c2ccc(NC(=O)c3ccccc3CN3C(=O)c4ccccc4C3=O)cc2)cc(OC)c1OC has an IC50 of 2.32 µM (Tubulin beta-5 chain (TUBB, Homo sapiens, UniProt P07437); tubulin polymerisation, inhibitor, ELISA).
For CC(=O)c1cccc(N=Nc2c(C(=O)O)cc(O)c(O)c2O)c1, the IC50 was 8.47 µM (PLA2G5; enzyme activity, inhibitor, Ellman).
COc1ccc(S(=O)(=O)Nc2ccc(-c3nc4cc(NS(=O)(=O)c5ccc(OC)cc5)ccc4o3)cc2)cc1 has an IC50 of greater than 62.5 µM (MDH2; enzyme activity, inhibitor).
The IC50 of CC/C(=N\NC(=O)C(C)Nc1ccccc1)c1ccc(O)c(C)c1O (stereo not drawn) is reported as 0.0117 µM (Serine/threonine-protein kinase Sgk2 (SGK2, Homo sapiens, UniProt Q9HBY8); enzyme activity, inhibitor).
Cc1noc(C)c1CN(C(=O)CCc1nc(Cc2ccccc2)no1)c1ccccc1 gave an IC50 of 200 µM (CXCR4; β-arrestin recruitment).
The IC50 of CC(=O)c1cccc(/N=N/c2cc(/C=C/C(=O)O)ccc2O)c1 is reported as 43.9 µM (PLA2G5; enzyme activity, inhibitor, Ellman).
O=c1cc(-c2ccccc2)oc2ccc3ccccc3c12 gave an IC50 of greater than 10 µM (CDK9 with cyclin T1; enzyme activity, inhibitor, ADP detection).
The IC50 of CS(=O)(=O)c1ncc(N(Cc2ccccc2)Cc2ccco2)c(C(=O)Nc2ccccc2Cl)n1 is reported as 40 µM (CXCR4; β-arrestin recruitment, antagonist).
NC(=O)c1ccc[n+]([C@@H]2O[C@H](COP(=O)([O-])OP(=O)(O)OC[C@H]3O[C@@H](n4cnc5c(N)ncnc54)[C@H](O)[C@@H]3O)[C@@H](O)[C@H]2O)c1 gave an IC50 of 395 µM (Poly [ADP-ribose] polymerase tankyrase-1 (TNKS, Homo sapiens, UniProt O95271); enzyme activity, inhibitor).
For OCc1cc(C(O)CNCCCCCCOCCCCc2ccccc2)ccc1O (stereo not drawn), the IC50 was 38.3 µM (CXCR4; calcium signal, antagonist).
For CCS(=O)(=O)c1ncc(N(Cc2ccco2)Cc2ccco2)c(C(=O)Nc2c(C)cccc2C)n1, the IC50 was 13 µM (CXCR4; β-arrestin recruitment, antagonist).
Cc1ccc(C(=O)Nc2ccc(Oc3cc4cnn(C)c4cc3-c3cn[nH]c3)c(F)c2)c(=O)n1-c1ccc(F)cc1 has an IC50 of 0.01 µM (MERTK; cell growth or viability, ATP luminescence).
With O=C(Nc1ccc2[nH]nc(-c3ccncc3)c2c1)[C@@H]1CCN(CC(=O)N2CCN(c3ccc(-c4ncccn4)cc3)CC2)C1 the IC50 was 0.0042 µM (Mitogen-activated protein kinase 3 (MAPK3, Homo sapiens, UniProt P27361); enzyme activity, inhibitor, radiometric).
COc1ccc2cc3[n+](cc2c1OC)CCc1cc2c(cc1-3)OCO2 has an IC50 of 0.7 µM (CYP2C9; enzyme activity, inhibitor).
Nc1nc(N)c2nc(CNc3cccc4ccccc34)cnc2n1 gave an IC50 of 11 µM (CYP2C9; enzyme activity, inhibitor, luciferase).
The IC50 of O=S(=O)(Nc1ccc(-c2nc3cc(NS(=O)(=O)c4ccc(F)cc4)ccc3o2)cc1)c1ccc(F)cc1 is reported as greater than 62.5 µM (MDH2; enzyme activity, inhibitor).
The IC50 of CC(C)(C)n1nc(-c2cnc3cc(OC4CC4)ccc3c2)c(C(N)=O)c1N is reported as greater than 10 µM (AKT1; cell-free assay).
CCN1CCN(Cc2ccc(NC(=O)c3ccc(C)c(NC(=O)c4cncc(-c5cccs5)c4)c3)cc2C(F)(F)F)CC1 gave an IC50 of 0.419 µM (Ephrin type-A receptor 2 (EPHA2, Homo sapiens, UniProt P29317); enzyme activity, inhibitor, ADP detection).
With Nn1cnnc1O the IC50 was greater than 100 µM (DNA dC->dU-editing enzyme APOBEC-3A (Homo sapiens, UniProt P31941); enzyme activity, inhibitor).
With c1ccc(-n2cc(CCN(Cc3nc(C4CC4)no3)Cc3nc(C4CC4)no3)cn2)cc1 the IC50 was 200 µM (CXCR4; β-arrestin recruitment).
For CC(C)NCCCC[C@H](NC(=O)[C@H]1CCC(=O)N[C@@H](Cc2ccccc2)C(=O)N[C@@H](Cc2ccc(O)cc2)C(=O)N[C@@H](CCCCNC(C)C)C(=O)N[C@H](CCCNC(=N)N)C(=O)N[C@@H](Cc2ccc3ccccc3c2)C(=O)NCC(=O)N1)C(N)=O, the IC50 was 0.0248 µM (CXCR4; ligand displacement, radioligand).
The IC50 of COc1ccc2c(Oc3ccc4c(C(=O)Nc5ccccc5N)cccc4c3)ccnc2c1 is reported as greater than 0.5 µM (AKT1; enzyme activity, inhibitor).
With Cc1cnc(-c2ccc(-c3ccc(NC(=O)Nc4c(F)cc(F)cc4F)cc3F)c3c2C(=O)NC3)[nH]1 the IC50 was 0.0007 µM (NTRK3; enzyme activity, inhibitor).
Cc1ccc(CN(Cc2ccco2)c2cnc(S(C)(=O)=O)nc2C(=O)Nc2ccc(C)cc2)cc1 gave an IC50 of 25 µM (CXCR4; β-arrestin recruitment, antagonist).
CCn1ncc2c1-c1cnc(N)c(c1)O[C@H](C)c1cc(F)ccc1-c1nn(C)nc1C2 gave an IC50 of 0.19 µM (NTRK3; enzyme activity, inhibitor).
CC(C)(C)n1nc(-c2ccc3nc(OC4CC4)ccc3c2)c(C(N)=O)c1N gave an IC50 of greater than 10 µM (Calcium/calmodulin-dependent protein kinase kinase 2 (CAMKK2, Homo sapiens, UniProt Q96RR4); cell-free assay).
COc1c(C(=O)/C=C(\O)c2ccccc2)ccc2occc12 gave an IC50 of greater than 100 µM (CDK9 with cyclin T1; enzyme activity, inhibitor, ADP detection).
CC(=O)NS(=O)(=O)c1ccc(NC(=O)C=CC(=O)O)cc1 has an IC50 of 59.3 µM (Dipeptidyl peptidase 4 (DPP4, Homo sapiens, UniProt P27487); enzyme activity, inhibitor, fluorescence).
Cc1ccc(S(=O)(=O)Nc2ccc(-c3nc4ccc(NS(=O)(=O)c5ccc(C)cc5)cc4[nH]3)cc2)cc1 has an IC50 of greater than 62.5 µM (MDH2; enzyme activity, inhibitor).
CC(C)=CCC/C(C)=C/Cc1ccc[n+](CC(P(=O)([O-])O)P(=O)(O)O)c1 (stereo not drawn) gave an IC50 of 10 µM (Geranylgeranyl pyrophosphate synthase (GGPS1, Homo sapiens, UniProt O95749); enzyme activity, inhibitor).
For COc1ccc(S(=O)(=O)Nc2ccc3oc(-c4ccc(NC(=O)c5cccc(C)c5[N+](=O)[O-])cc4)nc3c2)cc1, the IC50 was greater than 62.5 µM (MDH2; enzyme activity, inhibitor).
CCn1c(COC(=O)c2ccccc2NC(=O)c2ccco2)nc2cc(S(=O)(=O)N(C)C)ccc21 gave an IC50 of 63 µM (CXCR4; β-arrestin recruitment, antagonist).
For O=S(=O)(Nc1ccc(-c2nc3cc(NS(=O)(=O)c4cccc(C(F)(F)F)c4)ccc3o2)cc1)c1cccc(C(F)(F)F)c1, the IC50 was greater than 62.5 µM (MDH2; enzyme activity, inhibitor).
With CNC(=O)c1cc2c(Oc3ccc(NC(=O)C4(C(=O)Nc5ccc(F)cc5)CC4)cc3)ccnc2cc1OC the IC50 was 0.003 µM (MERTK; enzyme activity, inhibitor, TR-FRET).
The IC50 of O=S(=O)(Nc1ccc(-c2nc3cc(NS(=O)(=O)c4ccc(Br)cc4)ccc3o2)cc1)c1ccc(Br)cc1 is reported as greater than 62.5 µM (MDH2; enzyme activity, inhibitor).
CCS(=O)(=O)c1ncc(N(Cc2ccccc2)Cc2ccco2)c(C(=O)Nc2ccccc2F)n1 gave an IC50 of 50 µM (CXCR4; β-arrestin recruitment, antagonist).
With COc1ccc(S(=O)(=O)Nc2ccc3oc(-c4ccc(NS(=O)(=O)c5cc(F)ccc5OC)cc4)nc3c2)cc1 the IC50 was greater than 62.5 µM (MDH2; enzyme activity, inhibitor).
The IC50 of O=C(O)/C=C/c1ccc(O)cc1 is reported as 55.1 µM (PLA2G5; enzyme activity, inhibitor, Ellman).
For COc1ccccc1S(=O)(=O)Nc1ccc(-c2nc3cc(NS(=O)(=O)c4ccccc4OC)ccc3o2)cc1, the IC50 was greater than 62.5 µM (MDH2; enzyme activity, inhibitor).
With C=CC(=O)Nc1ccc(N2CCC[C@@H](Nc3ncc(Cl)c(-c4c[nH]c5ccccc45)n3)C2)cc1C the IC50 was 0.165 µM (CDK9 with cyclin T1; enzyme activity, inhibitor, FRET).
